Measurements published in ChEMBL document CHEMBL1131456, “Synthesis, pharmacological characterization, and quantitative structure-activity relationship analyses of 3,7,9,9-tetraalkylbispidines: derivatives with specific bradycardic activity” (J Med Chem, 1998).

Legend:
[1] = Partition coefficient (logP); assay type: physicochemical; settings: octanol/water; read-out: logP
Method in brief: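 Lipophilicity was measured by reversed-phase HPLC. Mobile phase was methanol/0.005 M phosphate buffer pH 4 (60/40) with 0.1% SDS and 0.1 M NaClO4, at 23.0 ± 0.5 °C, with UV detection at 205 nm.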

[2] = species: Cavia porcellus; assay: In vitro activity in guinea pig atria as the functional refractory period (FRP), which is the shortest interval between a double stimulus causing a double contraction.
Method in brief: (§1)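 Isolated guinea pig atria in oxygenated buffer at 35 °C. Right atria beat spontaneously; left atria were paced at 2 Hz with 1 ms rectangular pulses and isometric contractions were recorded. Cumulative concentration–response curves were run with up to five concentrations. EC75/EC125 is the concentration giving a 25% decrease/increase from the predrug value, reported as the geometric mean of individual ECs.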

[3] = species: Cavia porcellus; assay: In vitro activity in guinea pig atria was measured as rate of spontaneously beating right atrium (SR) which reflects the activity of the sinus node; assay type: functional; settings: Cardiac atrium; method in brief: as §1
[4] = species: Cavia porcellus; assay: Score point for the selectivity versus additional effect FRP.; assay type: functional
[5] = species: Cavia porcellus; assay: Score value indicates decrease of the sinus rate; assay type: functional
[6] = species: Cavia porcellus; assay: Score value indicates selectivity versus the decrease in force of contraction; assay type: functional
[7] = species: Cavia porcellus; assay: Sum of the scores of decrease of the sinus rate and selectivity versus the decrease in force of contraction; assay type: functional
[8] = test system: Rattus norvegicus; assay: In vivo activity in anesthetized rat was measured as the R alpha T-interval of the rat ECG which reflects the time from ventricular excitation to recovery; assay type: functional, Cardiac ventricle
Method in brief: (§2)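 Male Wistar rats (280–360 g) under urethane (1.25 g/kg ip), intubated and breathing spontaneously. Femoral arterial pressure was recorded with needle-electrode ECG, analysed every 30 s. Compound was given by continuous femoral-vein infusion at 0.1 mL/min, with concentration raised tenfold every 10 min (3 doses). ED75/ED125 is the dose giving a 25% decrease/increase from the predrug value, reported as the geometric mean of individual EDs.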

[9] = test system: Rattus norvegicus; assay: In vivo activity in anesthetized rat was measured as the diastolic arterial pressure which provides information on the peripheral resistance of the cardiovascular system and selectivity regarding bradycardia; assay type: functional, Artery; method in brief: as §2
[10] = test system: Rattus norvegicus; assay: In vivo activity in anesthetized rat was measured as heart rate which provides information on in vivo bradycardic activity; assay type: functional; method in brief: as §2
[11] = species: Rattus norvegicus; assay: Score point for the selectivity versus additional effect R&T interval.; assay type: functional
[12] = species: Rattus norvegicus; assay: Score value indicates desire effect on heart rate; assay type: functional
[13] = species: Rattus norvegicus; assay: Score value indicates selectivity against the undesired effect on diastolic blood pressure; assay type: functional, Artery
[14] = species: Cavia porcellus; assay: Selectivity quotient (F75/SR75); assay type: functional
Method in brief: (§3)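 Atrial selectivity quotients were calculated from the guinea pig atrial EC values as F75/SR75 and FRP125/SR75.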

[15] = species: Cavia porcellus; assay: Selectivity quotient (FRP125/SR75); assay type: functional; method in brief: as §3
[16] = species: Cavia porcellus; assay: In vitro activity in guinea pig atria was measured as the peak force of contraction (F) of a stimulated left atrium; assay type: functional; settings: Cardiac atrium; method in brief: as §1
[17] = species: Rattus norvegicus; assay: Total score (SS)
[18] = species: Rattus norvegicus; assay: Selectivity quotient (DAP125/HR75)
[19] = species: Rattus norvegicus; assay: Selectivity quotient (R&T125/HR75)
[20] = Selectivity quotient (F75/SR75); # means very high (estimated); assay type: functional
Method in brief: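 Isolated atria in oxygenated buffer at 35 °C. Spontaneously beating right atria gave sinus rate; left atria paced at 2 Hz with 1 ms rectangular pulses gave isometric force of contraction. Cumulative concentration-response curves used up to five concentrations. EC75 (25% decrease from predrug value) was taken as the geometric mean of individual values. Quotient is F75/SR75.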

| SMILES | logP [1] | EC125 [2] [µM] | EC75 [3] [nM] | Score [4] | Score [5] | Score [6] | Score [7] | ED125 [8] [µM/kg] | ED125 [9] [µM/kg] | ED75 [10] [µM/kg] | Score [11] | Score [12] | Score [13] | Selectivity quotient [14] | Selectivity quotient [15] | EC75 [16] [nM] | total score (SS) [17] | Selectivity quotient [18] | Selectivity quotient [19] | Selectivity quotient [20] |
| --- | --- | --- | --- | --- | --- | --- | --- | --- | --- | --- | --- | --- | --- | --- | --- | --- | --- | --- | --- | --- |
| CCCCN1CC2CN(CCCC)CC(C1)C2(CCCC)CCCC | 7.03 | 1.01 | 1910 | 3 | 5 | -5 | 0 | 3.2 | 5.1 | 8.7 | 4 | 4 | -3 | 1.12 | 0.53 | 2140 | 1 | 0.58 | 0.37 | – |
| CCCN1CC2CN(CCC)CC(C1)C2(CC)CC | 3.85 | 1.52 | 3530 | 4 | 3 | 0 | 3 | 2.1 | 10 | 12 | 5 | 4 | -3 | – | 0.43 | – | 1 | 0.8 | 0.18 | # |
| CCCCN1CC2CN(CCCC)CC(C1)C2(C)C | 3.88 | 1 | 3000 | 4 | 4 | 0 | 4 | 0.57 | 0.2 | 5.3 | 5 | 5 | -6 | 35 | 0.33 | 104000 | -1 | 0.04 | 0.11 | – |
| CC(C)CN1CC2CN(C(C)C)CC(C1)C21CCCCC1 | 4.29 | 1.54 | 1000 | 3 | 5 | 0 | 5 | 0.73 | >41 | 5.7 | 5 | 5 | -1 | 35.5 | 1.54 | 35500 | 4 | >7 | 0.13 | – |
| CCCCN1CC2CN(CCCC)CC(C1)C21CCC1 | 4.24 | 0.63 | 520 | 3 | 6 | 0 | 6 | 0.55 | 0.6 | 4.7 | 5 | 6 | -5 | 108 | 1.21 | 56100 | 1 | 0.13 | 0.12 | – |
| CCCC1(C)C2CN(C(C)C)CC1CN(C(C)C)C2 (configuration not stated) | 3.53 | 2.63 | 1990 | 3 | 5 | 0 | 5 | 0.53 | >36 | 4.5 | 5 | 6 | -1 | 106 | 1.32 | 211000 | 5 | >8 | 0.12 | – |
| CCCCN1CC2CN(CCCC)CC(C1)C2(C)CC (configuration not stated) | 4.37 | 0.54 | 3210 | 5 | 4 | -6 | -2 | 0.61 | 0.57 | 4.6 | 5 | 6 | -5 | 0.47 | 0.17 | 1520 | 1 | 0.12 | 0.13 | – |
